Assay results of several laboratories.
Target: RAC-alpha serine/threonine-protein kinase (AKT1, Homo sapiens, UniProt P31749)

| Structure (SMILES) | test | conditions | measurement | result |
| --- | --- | --- | --- | --- |
| Cc1ccc(Nc2nccc(N(C)c3ccc4c(C)n(C)nc4c3)n2)cc1S(N)(=O)=O | enzyme activity, inhibitor | 10 µM | inhibition | 6% |
| CC/C(=N\NC(=O)NCc1cccc(O)c1)c1ccc(O)c(C)c1O | enzyme activity, inhibitor | 0.1 µM | inhibition | 0.1% |
| CC1=C(C#N)[C@@H](c2ccc3[nH]nc(C)c3c2)C(C#N)=C(c2ccc(Cl)cc2)N1 | cell-free assay, competition with immobilised ligand | 1 µM | remaining binding | 100% |
| CCCS(=O)(=O)Nc1ccc(F)c(C(=O)c2c[nH]c3ncc(-c4ccc(Cl)cc4)cc23)c1F | enzyme activity, inhibitor | 1 µM | inhibition | < 20% |
| Cc1cc(NC(=O)c2cccc3cc(-c4cccc5[nH]nc(N)c45)ccc23)ccc1F | enzyme activity, inhibitor | 0.1 µM | activity vs control | 107% |
| O=C(Nc1cnn(-c2csc(C(=O)NC3COC3)c2)c1)Nc1ccccc1Cl | enzyme activity, inhibitor | 5 µM | remaining activity | 95.4% |
| Cn1cnc(Br)c1C1=CN(c2ncnc3[nH]cnc23)CCS1 | enzyme activity, inhibitor, radiometric | 50 nM | inhibition | 26.5% |
| COc1cc(/C=C/C(=O)CC(=O)/C=C/c2ccc(O)c(OC)c2)ccc1O | enzyme activity, inhibitor | 1 µM | activity vs control | 102% |
| CCN(CC)c1ccc(C2=NNC(=O)CC2C)cc1[N+](=O)[O-] (stereo not shown) | enzyme activity, inhibitor | 10 µM | remaining activity | 81% |
| CC(C)(C)c1nc2c(s1)c1nc(N)ncc1c1ccc(NS(=O)(=O)c3c(F)cccc3F)c(F)c12 | enzyme activity, inhibitor, radiometric | 1 µM | remaining activity | 88% |
| CCCOc1ccc([C@H]2[C@H](C(=O)O)[C@@H](c3ccc4c(c3)OCO4)CN2CC(=O)Nc2c(CC)cccc2CC)cc1 | cell-free assay, competition with immobilised ligand | 1 µM | remaining binding | 97% |
| FC(F)c1nc2ccccc2n1-c1nc(N2CCOCC2)nc(N2CCOCC2)n1 | enzyme activity, inhibitor | 10 µM | remaining activity | 123% |
| CNC(=O)Nc1ccc2c(c1)[C@@]1(CC2)OC(=O)N(CC(=O)N(Cc2ccc(F)cc2)[C@@H](C)C(F)(F)F)C1=O | cell-free assay, competition with immobilised ligand | 1 µM | remaining binding | 77% |
| CC(C)(O)[C@H]1CC[C@H](Nc2ccc3ncc(-c4cccc(C(F)(F)F)c4)n3n2)CC1 | enzyme activity, inhibitor | 1 µM | remaining activity | 93.2% |
| COc1cc2ncnc(Nc3ccc(Oc4ccccc4)c(C)c3C)c2cc1OC | enzyme activity, inhibitor | 1 µM | inhibition | 2% |
| O=C1NC(=O)c2cc(Nc3ccc(F)cc3)c(Nc3ccc(F)cc3)cc21 | cell-free assay | 0.5 µM | remaining signal | 94.8% |
| Nc1c(C(=O)NCc2ccc(C(=O)NCCCC3CCCCC3)cc2)cnn1-c1ccccc1 | cell-free assay, competition with immobilised ligand | 0.1 µM | remaining binding | 100% |
| Cn1cncc1C1=CN(c2ncnc3[nH]cnc23)CCS1 | enzyme activity, inhibitor, radiometric | 2 µM | inhibition | 83.7% |
| O=C1Nc2ccc(Cl)cc2C1=Cc1cc(Cl)c(O)c(Cl)c1 | cell-free assay | 0.5 µM | remaining signal | 97.9% |

| Structure (SMILES) | test | conditions | measurement | result |
| --- | --- | --- | --- | --- |
| Nc1nc(NC2CCCCC2)sc1C(=O)c1ccccc1 | enzyme activity, inhibitor | 10 µM | remaining activity | 85% |
| O=C1CCc2cc(Nc3cc(OC4CCOCC4)c([N+](=O)[O-])cc3Cl)ccc2N1 | cell-free assay, competition with immobilised ligand | 1 µM | remaining binding | 98% |
| CN1CC(Oc2cnc(C#N)cc2-c2ccn3nc(NC(=O)C4CC4)cc3c2)C1 | enzyme activity, inhibitor | 1 µM | inhibition | -4% |
| CCN(CC)CCNC(=O)c1c(C)[nH]c(/C=C2\C(=O)Nc3ccc(F)cc32)c1C | cell-free assay | 0.5 µM | remaining signal | 105% |
| CCOc1cc(-c2nncn2C)ccc1Nc1ncc2cc(C)nc(NCC(C)(C)C)c2n1 | enzyme activity, inhibitor, FRET | 1 µM | inhibition | < 15% |
| COc1cc(Nc2cnc(C#N)c(O[C@H](C)CN(C)C)n2)ncc1-c1cnn(C)c1 | enzyme activity, inhibitor, radiometric | 1 µM | remaining activity | 98% |
| CNC(=O)c1cc(Oc2ccc(NC(=O)Nc3ccc(Cl)c(C(F)(F)F)c3)cc2)ccn1 | enzyme activity, inhibitor | 0.3 µM | inhibition | -6% |
| CNC(=O)Nc1ccc2c(c1)CC[C@@]21OC(=O)N(CC(=O)N(Cc2ccc(F)cc2)[C@@H](C)C(F)(F)F)C1=O | cell-free assay, competition with immobilised ligand | 1 µM | remaining binding | 91% |
| FC(F)(F)Oc1cccc(-c2cnc3ccc(-c4ccncc4)nn23)c1 | enzyme activity, inhibitor, radiometric | 5 µM | activity vs control | 104% |
| CN(C)C(=O)Cn1cc(-c2nc([C@@](C)(c3ccc(-c4cnc(N)nc4)cc3)C3CC3)no2)cn1 | cell-free assay, competition with immobilised ligand | 1 µM | remaining binding | 94% |
| COc1cc(F)ccc1-c1ncnc(Nc2cccc(C[S@](C)(=N)=O)c2)n1 | enzyme activity, inhibitor | 10 µM | activity vs control | 108% |
| CN(C)C1CCN(CC#Cc2nn(C3CCCC3)c3nc(NCc4ccccc4)ncc23)C1 (stereo not shown) | enzyme activity, inhibitor, FRET | 0.1 µM | inhibition | 4% |
| CS(=O)(=O)Nc1cccc(-c2csc(NC(=O)CSc3nc4nccnc4c(=O)n3CCc3ccccc3)n2)c1 | enzyme activity, inhibitor | 10 µM | inhibition | 1% |
| COCCOc1nc(-c2ccc(Cl)nc2)nc2c1CN(C(=O)c1ncn3ccccc13)CC2 | cell-free assay, competition with immobilised ligand | 0.1 µM | remaining binding | 82% |
| C=CC(=O)Nc1cc(Nc2nccc(Nc3cc(Cl)c(F)cc3C(C)(C)O)n2)c(OC)cc1N1CC[C@@H](N(C)C)C1 | enzyme activity, inhibitor | 1 µM | inhibition | -5% |
| CNc1cccc2cc(C(=O)Nc3ccc(C(=O)O)cc3)c(=O)[nH]c12 | enzyme activity, inhibitor | 10 µM | inhibition | 2.2% |
| C[C@@H]1CCN(C(=O)CC#N)C[C@@H]1N(C)c1ncnc2[nH]ccc12 | cell-free assay, inhibitor | 0.5 µM | remaining signal | 90.3% |
| Cc1ccc(NC(=O)c2ccc(C)c(C(F)(F)F)c2)cc1C#Cc1nn(C2CCC(O)CC2)c2ncnc(N)c12 (stereo not shown) | cell-free assay | 10 µM | remaining signal | 101% |
